Assay results as given in article PMC9924312 (Asian Pacific Journal of Cancer Prevention : APJCP, 2022).

How the values were obtained:
[1] = system: neuroblastoma SH-SY5Y; assay: MTT antiproliferative assay, 72 h exposure; assay type: cell-based, human
Method in brief: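 SH-SY5Y cells were kept in 1:1 EMEM/F12 with 10% FBS at 37°C under 5% CO2. After trypsin/EDTA detachment and trypan-blue counting, cells were plated in 96-well format and allowed 24 h to attach. They were then incubated ±test compound for 72 h. IC50 was derived from a logarithmic trend line of the cytotoxicity plots.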

[2] = system: dermal fibroblasts (BJ ATCC CRL-2522); assay: MTT antiproliferative assay on normal cells, 72 h exposure; assay type: cell-based, human; details: read-out: IC50 Fibroblast
Method in brief: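 Human BJ dermal fibroblasts were grown in DMEM at 37°C under humidified 5% CO2. Cells were detached with 0.25% trypsin/0.53 mM EDTA, counted by trypan blue, seeded in 96-well plates and left 24 h to attach, then exposed to test compound or no drug for 72 h. IC50 was taken from a logarithmic trend line.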

## CC(=O)O.CCN(CC)CC[n+]1ccc2c(C)c3[nH]c4ccc(O)cc4c3c(C)c2c1 [Compound 3]
[1]; 10 µM, 72 h exposure
  % SH-SY5Y 10µM (percentage inhibition): 74.22 ± 0.025%
[1]; 50 µM, 72 h exposure
  % SH-SY5Y 50µM (percentage inhibition): 78.23 ± 0.057%
[1]; read-out: IC50 SH-SY5Y, MTT, 72 h
  IC50: 1060 ± 190 nM
[2]
  IC50: 303 ± 1 nM
